Data on 28 molecules can be found in ChEMBL document CHEMBL4831489, “Design and synthesis of the first indole-based blockers of Panx-1 channel” (Eur J Med Chem, 2021).

The structures appear in SMILES notation. Active and inactive are the calls of the source.

In assay [1] the target is Pannexin-1 (Mus musculus) (UniProt Q9JIP4). In words: Inhibition of mouse Panx-1 expressed in Xenopus laevis oocytes assessed as inhibition of membrane current cells held at -60 mV and voltage steps to +60 mV in presence of CBX at 50 uM measured by Whole cell voltage clamp assay relative to control. The assay is classed as cell-based. Particulars: Oocyte. The method in brief:
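Xenopus oocytes expressing Panx-1 were studied by two-electrode voltage clamp (3 M KCl electrodes) under continuous perfusion with OR2 Ringer, pH 7.5. Cells were held at −60 mV, with 5 s steps to +60 mV at 0.1 Hz. Compounds were screened at 50 µM and inhibition expressed as % of membrane current, n = 1–3 oocytes.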

The target in assay [2] is T1, P2X purinoceptor 7 (Homo sapiens) (UniProt Q99572).
T1 sequence (whole entry): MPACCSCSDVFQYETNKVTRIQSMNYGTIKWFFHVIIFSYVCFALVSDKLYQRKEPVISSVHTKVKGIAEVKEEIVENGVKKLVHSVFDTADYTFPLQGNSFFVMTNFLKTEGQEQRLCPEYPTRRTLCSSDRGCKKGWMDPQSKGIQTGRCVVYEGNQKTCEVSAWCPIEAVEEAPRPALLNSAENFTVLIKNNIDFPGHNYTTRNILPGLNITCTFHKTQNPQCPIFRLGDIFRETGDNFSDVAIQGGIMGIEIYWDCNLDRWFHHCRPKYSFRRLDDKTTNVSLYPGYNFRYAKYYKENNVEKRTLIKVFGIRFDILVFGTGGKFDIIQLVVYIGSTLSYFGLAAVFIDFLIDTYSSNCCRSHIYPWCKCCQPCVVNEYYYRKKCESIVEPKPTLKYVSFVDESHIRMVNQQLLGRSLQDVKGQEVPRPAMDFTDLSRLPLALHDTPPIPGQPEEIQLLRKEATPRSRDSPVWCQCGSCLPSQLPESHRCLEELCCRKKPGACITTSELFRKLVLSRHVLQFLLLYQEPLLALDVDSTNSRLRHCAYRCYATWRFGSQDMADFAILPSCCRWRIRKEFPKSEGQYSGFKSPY
In words: Inhibition of human P2X7R expressed in Xenopus laevis oocytes assessed as inhibition of BzATP-induced cell membrane current at 10 uM measured by Whole cell voltage clamp assay relative to control. It is filed as cell-based. Particulars: Oocyte.

The next assay has as its target Pannexin-1 (Mus musculus, UniProt Q9JIP4). In words: Inhibition of mouse Panx-1 expressed in Xenopus laevis oocytes assessed as inhibition of membrane current cells held at -60 mV and voltage steps to +60 mV in presence of CBX measured by Whole cell voltage clamp assay relative to control. The assay is classed as cell-based, Oocyte. In outline:
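Two-electrode voltage clamp of Panx-1-expressing Xenopus oocytes perfused with OR2, pH 7.5. Holding potential −60 mV, with repetitive 5 s steps to +60 mV at 0.1 Hz. Compound was applied at increasing concentrations to build dose–response curves and derive IC50.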

Assay [3] concerns the target Gap junction beta-1 protein (Homo sapiens) (UniProt P08034). In words: Inhibition of wild type Cx32(E143) (unknown origin) expressed in Xenopus laevis oocytes assessed as at holding potential of -10 mV and stepped in 5 mV test pulses of 5 sec duration at 10 uM measured by Voltage clamp assay relative to control. As to conditions: Oocyte. The assay is classed as cell-based.

For assay [4], the species on record is Mus musculus. In words: Antiallodynic activity in oxaliplatin-induced neuropathy pain CD-1 mouse model assessed as reversal of enhancement of pain threshold at 1 nmol, IT measured after 60 to 105 mins by cold plate assay. Particulars: time 60-105 min. It is filed as functional, organism-based. In outline:
(§1)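 Male CD-1 mice (22–25 g) given oxaliplatin 2.4 mg kg⁻¹ i.p. in 5% glucose on days 1–2, 5–9 and 12–14. Test agents were dissolved in saline and injected intrathecally (5 µl, L4–L5) at 0.1–1 nmol from day 14. Cold plate held at 4 °C. Latency to first paw lift/lick was recorded every 15 min.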

The species entered for assay [5] is Mus musculus. In words: Antiallodynic activity in oxaliplatin-induced neuropathy pain CD-1 mouse model assessed as reversal of enhancement of pain threshold at 0.3 nmol, IT measured after 45 mins by cold plate assay. It is filed as functional, organism-based. The method in brief:
as §1

The species entered for assay [6] is Mus musculus. In words: Antiallodynic activity in oxaliplatin-induced neuropathy pain CD-1 mouse model assessed as reversal of enhancement of pain threshold at 0.3 to 1 nmol, IT measured after 80 mins by cold plate assay. It is filed as functional, organism-based. Particulars: dose 0.3-1 nmol. The method in brief: as §1
For assay [7], the system named is Mus musculus. In words: Antiallodynic activity in oxaliplatin-induced neuropathy pain IT dosed CD-1 mouse model assessed as reversal of enhancement of pain threshold by measuring minimum effective dose measured 60 to 75 mins by cold plate assay. The assay is classed as functional, organism-based. Particulars: dose 0.3 nmol, time 60-75 min. The method in brief: (§2)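 Male CD-1 mice (22–25 g) were given oxaliplatin 2.4 mg kg−1 i.p. in 5% glucose on days 1–2, 5–9 and 12–14, with vehicle controls. Behavioural tests were done on day 15. Compounds in saline were injected intrathecally at L4–L5 at 0.1–1 nmol. Mice were placed on a 4 °C cold plate, and latency to the first hind-paw lifting or licking was recorded every 15 min.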

The species entered for assay [8] is Mus musculus. In words: Antiallodynic activity in oxaliplatin-induced neuropathy pain CD-1 mouse model assessed as reversal of enhancement of pain threshold at 1 nmol, IT measured after 45 to 90 mins by cold plate assay. The assay is classed as functional, organism-based. Particulars: time 45-90 min. In outline: as §2

Chain of Pannexin-1 (Mus musculus) (Q9JIP4 whole entry, the tested form may be a part): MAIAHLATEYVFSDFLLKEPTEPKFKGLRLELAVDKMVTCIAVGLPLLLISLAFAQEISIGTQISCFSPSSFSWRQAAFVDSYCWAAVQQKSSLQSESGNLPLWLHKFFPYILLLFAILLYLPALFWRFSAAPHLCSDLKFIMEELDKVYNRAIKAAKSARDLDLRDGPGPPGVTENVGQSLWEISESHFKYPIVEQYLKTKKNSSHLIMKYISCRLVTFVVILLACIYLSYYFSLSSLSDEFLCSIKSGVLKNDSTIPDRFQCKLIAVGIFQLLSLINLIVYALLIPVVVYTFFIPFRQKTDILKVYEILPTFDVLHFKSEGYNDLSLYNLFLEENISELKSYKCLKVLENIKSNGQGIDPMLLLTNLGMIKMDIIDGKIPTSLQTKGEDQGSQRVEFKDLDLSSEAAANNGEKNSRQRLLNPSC
Chain of Pannexin-1 (Q9JIP4 whole entry, the tested form may be a part): as above
Chain of Gap junction beta-1 protein (Homo sapiens) (P08034 whole entry): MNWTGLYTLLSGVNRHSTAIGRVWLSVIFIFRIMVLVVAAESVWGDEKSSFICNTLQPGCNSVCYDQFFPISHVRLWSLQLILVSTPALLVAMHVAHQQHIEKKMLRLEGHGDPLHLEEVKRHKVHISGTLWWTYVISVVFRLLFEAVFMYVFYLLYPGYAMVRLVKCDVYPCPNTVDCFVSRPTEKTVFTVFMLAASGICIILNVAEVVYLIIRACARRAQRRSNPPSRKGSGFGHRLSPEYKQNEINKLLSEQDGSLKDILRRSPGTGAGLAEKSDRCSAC

Broadly, the inhibition is how much of the control response was suppressed. For the molecule `O=C(O)c1ccc(Cn2cc(C(=O)O)c3cc([N+](=O)[O-])ccc32)cc1`, the inhibition in [1] amounted to 54%.
As usually defined, the IC50 is the concentration that gives 50% inhibition. Turning to `O=C(O)c1ccc(Cn2c(C(=O)O)cc3cc(S(=O)(=O)N(Cc4ccccc4)Cc4ccccc4)ccc32)cc1`, the inhibition turned out to be 61.8% in assay [2], 0% in assay [3] and 100% in assay [1]. For the same molecule, the IC50 at Pannexin-1 is 0.25 µM.
`O=C(O)c1cc2cc(S(=O)(=O)N(CCc3ccccc3)Cc3ccccc3)ccc2n1CCc1ccccc1`: the inhibition in assay [1] amounted to 37.3%.
The same measure, in the same setting: the result for `NS(=O)(=O)c1ccc2c(c1)cc(C(=O)O)n2Cc1ccc(C(=O)O)cc1` reads 61.7%.
In the case of `CCN(Cc1cccc(S(=O)(=O)O)c1)c1ccc(C(=C2C=CC(=[N+](CC)Cc3cccc(S(=O)(=O)O)c3)C=C2)c2ccccc2S(=O)(=O)[O-])cc1`, at Pannexin-1, the IC50 stood at 0.27 µM.
`O=C(O)c1ccc(CN(Cc2ccc(C(=O)O)cc2)S(=O)(=O)c2ccc3c(c2)cc(C(=O)O)n3Cc2ccc(C(=O)O)cc2)cc1`: the inhibition in assay [1] stood at 79%.
For `O=C(O)c1cc2cc(S(=O)(=O)N(Cc3ccccc3)Cc3ccccc3)ccc2n1CCc1ccccc1`, the inhibition in assay [1] was found to be 41.3%.
The same measure, in the same setting: the result for `O=C(O)c1ccc(CCn2cc(C(=O)O)c3cc([N+](=O)[O-])ccc32)cc1` reads 73%; that for `O=C(O)c1cc2cc(S(=O)(=O)NCc3ccccc3)ccc2n1Cc1ccccc1`, 42%.
As to `O=C(O)c1cc2cc(S(=O)(=O)N(Cc3ccccc3)Cc3ccccc3)ccc2n1Cc1ccccc1`, the inhibition in assay [2] came to 0%; in assay [3], 20%; in assay [1], 41%.
With `O=C(O)c1ccc(CNS(=O)(=O)c2ccc3c(c2)cc(C(=O)O)n3Cc2ccc(C(=O)O)cc2)cc1`, the inhibition came to 0% in [2], 0% in assay [3] and 100% in assay [1]. The IC50 at Pannexin-1 is 0.8 µM. The result in the assay listed under Mus musculus [4] and in the assay listed under Mus musculus [5] was Active.
As for `NS(=O)(=O)c1ccc2c(c1)cc(C(=O)O)n2Cc1ccccc1`, the inhibition in assay [2] was 15%; in assay [3], 15%; in assay [1] it was 29.3%.
With `CCCN(CCC)S(=O)(=O)c1ccc(C(=O)O)cc1` [PROBENECID], the IC50 at Pannexin-1 is 150 µM.
For `O=C(O)c1cn(Cc2ccccc2)c2ccc(N(Cc3ccccc3)Cc3ccccc3)cc12`, the inhibition in assay [1] came to 19.5%.
Same read-out and setting: the result for `O=C(O)c1cc2cc([N+](=O)[O-])ccc2n1Cc1ccccc1` reads 51.3%; that for `O=C(O)c1cc2cc([N+](=O)[O-])ccc2n1CCc1ccccc1`, 56.3%.
Consider `O=C(O)c1cn(Cc2ccccc2)c2ccc([N+](=O)[O-])cc12`, for which the half-inhibitory concentration (IC50) on Pannexin-1 was found to be 27.5 µM. The inhibition in [1] came out at 65%.
The corresponding values for `O=C(O)c1cc2cc([N+](=O)[O-])ccc2n1CCCc1ccccc1` are 23.1 µM and 65.5%.
For `O=C(O)c1cn(CCc2ccccc2)c2ccc([N+](=O)[O-])cc12`, the inhibition in [1] came to 52.7%.
The same measure, in the same setting: the result for `O=C(O)c1cc2cc(S(=O)(=O)NCCc3ccccc3)ccc2n1CCc1ccccc1` reads 57.7%.
For `O=C(O)c1cc2cc(N(Cc3ccccc3)Cc3ccccc3)ccc2n1Cc1ccccc1`, in the assay listed under Mus musculus [6], the result was inactive. Besides, in assay [1], the inhibition amounted to 0%.
Take `O=C(O)c1cn(CCCCCc2ccccc2)c2ccc([N+](=O)[O-])cc12`: in [1], the inhibition was found to be 32.3%.
In the case of `O=C(O)c1cc([N+](=O)[O-])ccc1NCCCc1ccccc1` [5-NITRO-2-PHENYLPROPYLAMINOBENZOIC ACID [NPPB]], the IC50 on Pannexin-1 came out at 50 µM.
Turning to `O=C(O)c1cn(CCCCc2ccccc2)c2ccc([N+](=O)[O-])cc12`, the inhibition in [1] stood at 65.7%.
As for `O=C(O)c1ccc(Cn2c(C(=O)O)cc3cc([N+](=O)[O-])ccc32)cc1`, on Pannexin-1, the IC50 was found to be 4.9 µM. For the same molecule, the inhibition in [1] turned out to be 61%.
As to `O=C(O)c1cc2cc([N+](=O)[O-])ccc2n1CCCCCc1ccccc1`, the inhibition in assay [1] turned out to be 58%.
In the case of `O=C(O)c1ccc(CCn2c(C(=O)O)cc3cc([N+](=O)[O-])ccc32)cc1`, in assay [1], the inhibition is 31.7%.
`O=C(O)c1cn(CCCc2ccccc2)c2ccc([N+](=O)[O-])cc12`: the inhibition in assay [2] stood at 0%; in assay [3], 0%; in assay [1] it was 71%. Further, the IC50 at Pannexin-1 came out at 12.4 µM. The outcome with Mus musculus [7] and in the assay listed under Mus musculus [8] was Active.
